According to ChEMBL document CHEMBL1124884, “Potent renin inhibitory peptides containing hydrophilic end groups” (J Med Chem, 1990):
In brackets after ≈: the same amount, converted by molar mass. *1 amine or outer side, *2 acyl side, *3 side chain or, on linkers, in order; H or OH if unused. Where a SMILES comes first, the peptide text is derived from it. [ ]: non-standard residue; d: D form. The star is where a group is joined. Leuψ((S)CH(OH)CH2)dVal = CC(C)C[C@H](N[*:1])[C@@H](O)C[C@@H](C(=O)[*:2])C(C)C; X2 = OC[C@H]1O[C@H](O)[C@H](N*)[C@@H](O)[C@H]1O; NMeH = CN[C@@H](Cc1c[nH]cn1)C(=O)O; NHCH2(2-pyridyl) = c1ccc(CN*)nc1; NHC(CH2OH)3 = OCC(CO)(CO)N*; Boc = CC(C)(C)OC(=O)*; CO = O=C([*:1])[*:2]

Legend:
Renin (Homo sapiens) [1] = target: Renin (Homo sapiens) (UniProt P00797); experiment: Maximum hypotensive activity, the magnitude of the human renin dependent blood pressure component was measured (administered intravenously.)
Renin (Homo sapiens), sequence (P00797 whole entry, looked up): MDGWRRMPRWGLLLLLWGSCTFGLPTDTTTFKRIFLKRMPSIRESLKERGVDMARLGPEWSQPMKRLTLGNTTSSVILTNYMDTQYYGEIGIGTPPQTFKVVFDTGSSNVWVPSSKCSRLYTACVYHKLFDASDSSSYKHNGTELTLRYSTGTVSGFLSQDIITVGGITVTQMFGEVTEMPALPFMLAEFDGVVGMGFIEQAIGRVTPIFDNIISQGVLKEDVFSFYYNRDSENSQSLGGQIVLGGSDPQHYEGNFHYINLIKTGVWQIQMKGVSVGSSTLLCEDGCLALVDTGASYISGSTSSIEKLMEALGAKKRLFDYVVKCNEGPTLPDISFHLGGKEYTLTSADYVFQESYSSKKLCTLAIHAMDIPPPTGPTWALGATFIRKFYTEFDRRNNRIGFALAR

[2] = Solubility in water at 37 degrees Centigrade; format: physicochemical; conditions: read-out: S
In short: (§1)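 Visual estimate: compound added to distilled water in a series of clear tubes at 1-100 mg/mL, tubes shaken, observed first at 25 °C and again after 30 min in a 37 °C water bath.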

Renin (Homo sapiens) [3] = target: Renin (Homo sapiens) (UniProt P00797); experiment: Tested in vitro for inhibitory activity against plasma renin in human plasma
Renin (Homo sapiens) [4] = target: Renin (Homo sapiens) (UniProt P00797); experiment: Maximum hypotensive activity, the magnitude of the human renin dependent blood pressure component was measured. (administered perorally)
[5] = Solubility in water at 25 degrees Centigrade; format: physicochemical; conditions: read-out: S
In short: as §1

Compound | solubility [2] | IC50 (Renin (Homo sapiens) [3]) | solubility [5] | Hypotensive activity (Renin (Homo sapiens) [1]) | Hypotensive activity (Renin (Homo sapiens) [4])
CC[C@H](C)[C@H](NC(=O)[C@H](C[C@H](O)[C@H](CC(C)C)NC(=O)[C@H](Cc1c[nH]cn1)N(C)C(=O)[C@H](Cc1ccccc1)NC(=O)[C@@H]1CCCN1C(=O)NC(CO)(CO)CO)C(C)C)C(=O)NCc1ccccn1 ({NHC(CH2OH)3-CO}-PF[NMeH][Leuψ((S)CH(OH)CH2)dVal]I-{NHCH2(2-pyridyl)}) | 1000 µg/mL (≈ 1020 µM) | 0.33 nM | 1000 µg/mL (≈ 1020 µM) | 40 mmHg | 38 mmHg
CC[C@H](C)[C@H](NC(=O)[C@H](C[C@H](O)[C@H](CC(C)C)NC(=O)[C@H](Cc1cnc[nH]1)N(C)C(=O)[C@H](Cc1ccccc1)NC(=O)[C@@H]1CCCN1C(=O)N[C@@H]1[C@@H](O)[C@@H](O)[C@@H](CO)O[C@@H]1O)C(C)C)C(=O)NCc1ccccn1 ({X2-CO}-PF[NMeH][Leuψ((S)CH(OH)CH2)dVal]I-{NHCH2(2-pyridyl)}) | < 2000 µg/mL | 0.49 nM | < 2000 µg/mL | – | –
CC[C@H](C)[C@H](NC(=O)[C@H](C[C@H](O)[C@H](CC(C)C)NC(=O)[C@H](Cc1c[nH]cn1)N(C)C(=O)[C@H](Cc1ccccc1)NC(=O)[C@@H]1CCCN1C(=O)N[C@@H]1[C@@H](O)[C@@H](O)[C@@H](CO)O[C@@H]1O)C(C)C)C(=O)NCc1ccccn1 ({X2-CO}-PF[NMeH][Leuψ((S)CH(OH)CH2)dVal]I-{NHCH2(2-pyridyl)}) | – | – | – | 36 mmHg | 37 mmHg

The next lines start with results.

solubility [2] | IC50 (Renin (Homo sapiens) [3]) | solubility [5] | Compound | Hypotensive activity (Renin (Homo sapiens) [1]) | Hypotensive activity (Renin (Homo sapiens) [4])
< 1000 µg/mL | 0.26 nM | 1000 µg/mL (≈ 1060 µM) | CC[C@H](C)[C@H](NC(=O)[C@H](C[C@H](O)[C@H](CC(C)C)NC(=O)[C@H](Cc1c[nH]cn1)N(C)C(=O)[C@H](Cc1ccccc1)NC(=O)[C@@H]1CCCN1C(=O)OC(C)(C)C)C(C)C)C(=O)NC(CO)(CO)CO (Boc-PF[NMeH][Leuψ((S)CH(OH)CH2)dVal]I-{NHC(CH2OH)3}) | 30 mmHg | 35 mmHg
< 1000 µg/mL | 0.26 nM | < 1000 µg/mL | CC[C@H](C)[C@H](NC(=O)[C@H](C[C@H](O)[C@H](CC(C)C)NC(=O)[C@H](Cc1c[nH]cn1)N(C)C(=O)[C@H](Cc1ccccc1)NC(=O)[C@@H]1CCCN1C(=O)OC(C)(C)C)C(C)C)C(=O)NCc1ccccn1 (Boc-PF[NMeH][Leuψ((S)CH(OH)CH2)dVal]I-{NHCH2(2-pyridyl)}) | 25 mmHg | 24 mmHg
